Measurements taken from ChEMBL document CHEMBL1129954, “From peptide to non-peptide. 3. Atropisomeric GPIIbIIIa antagonists containing the 3,4-dihydro-1H-1,4-benzodiazepine-2,5-dione nucleus” (J Med Chem, 1997).

What follows are compounds tested against T1, Integrin alpha-IIb/beta-3 (Homo sapiens, UniProt P05106+P08514) (assay: Binding affinity for soluble GPIIb/IIIa captured on fibrinogen coated microtiter plate; 1:3 mixture enriched in the slower eluting diastereoisomer).
Format: protein-complex assay
Procedure, shortened: (§1)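 Solid-phase ELISA measuring binding of soluble GPIIbIIIa to plate-coated fibrinogen. Tested as a diastereoisomer-enriched mixture, single determination (n = 1).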

T1 sequence (P05106 27-788 limits assumed): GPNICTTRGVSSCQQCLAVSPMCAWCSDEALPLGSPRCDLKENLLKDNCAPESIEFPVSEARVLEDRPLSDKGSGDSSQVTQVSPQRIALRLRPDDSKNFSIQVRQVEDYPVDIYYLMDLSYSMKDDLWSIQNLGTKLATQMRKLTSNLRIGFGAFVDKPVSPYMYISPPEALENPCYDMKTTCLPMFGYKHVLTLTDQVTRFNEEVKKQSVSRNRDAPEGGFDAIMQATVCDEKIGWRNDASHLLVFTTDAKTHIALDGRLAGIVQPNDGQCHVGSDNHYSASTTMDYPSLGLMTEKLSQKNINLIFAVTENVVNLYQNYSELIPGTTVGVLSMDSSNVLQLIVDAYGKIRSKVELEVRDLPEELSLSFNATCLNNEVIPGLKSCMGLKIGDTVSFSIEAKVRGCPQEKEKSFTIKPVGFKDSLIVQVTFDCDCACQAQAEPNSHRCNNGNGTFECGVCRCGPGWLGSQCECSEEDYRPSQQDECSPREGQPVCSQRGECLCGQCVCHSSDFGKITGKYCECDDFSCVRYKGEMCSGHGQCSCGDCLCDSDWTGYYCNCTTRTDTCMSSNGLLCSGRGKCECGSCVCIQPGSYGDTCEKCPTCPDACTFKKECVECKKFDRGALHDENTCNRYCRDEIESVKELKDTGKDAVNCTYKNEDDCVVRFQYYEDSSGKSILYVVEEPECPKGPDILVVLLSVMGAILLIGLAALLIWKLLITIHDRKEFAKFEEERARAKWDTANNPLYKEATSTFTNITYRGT
T1 sequence (P08514 32-887 limits assumed): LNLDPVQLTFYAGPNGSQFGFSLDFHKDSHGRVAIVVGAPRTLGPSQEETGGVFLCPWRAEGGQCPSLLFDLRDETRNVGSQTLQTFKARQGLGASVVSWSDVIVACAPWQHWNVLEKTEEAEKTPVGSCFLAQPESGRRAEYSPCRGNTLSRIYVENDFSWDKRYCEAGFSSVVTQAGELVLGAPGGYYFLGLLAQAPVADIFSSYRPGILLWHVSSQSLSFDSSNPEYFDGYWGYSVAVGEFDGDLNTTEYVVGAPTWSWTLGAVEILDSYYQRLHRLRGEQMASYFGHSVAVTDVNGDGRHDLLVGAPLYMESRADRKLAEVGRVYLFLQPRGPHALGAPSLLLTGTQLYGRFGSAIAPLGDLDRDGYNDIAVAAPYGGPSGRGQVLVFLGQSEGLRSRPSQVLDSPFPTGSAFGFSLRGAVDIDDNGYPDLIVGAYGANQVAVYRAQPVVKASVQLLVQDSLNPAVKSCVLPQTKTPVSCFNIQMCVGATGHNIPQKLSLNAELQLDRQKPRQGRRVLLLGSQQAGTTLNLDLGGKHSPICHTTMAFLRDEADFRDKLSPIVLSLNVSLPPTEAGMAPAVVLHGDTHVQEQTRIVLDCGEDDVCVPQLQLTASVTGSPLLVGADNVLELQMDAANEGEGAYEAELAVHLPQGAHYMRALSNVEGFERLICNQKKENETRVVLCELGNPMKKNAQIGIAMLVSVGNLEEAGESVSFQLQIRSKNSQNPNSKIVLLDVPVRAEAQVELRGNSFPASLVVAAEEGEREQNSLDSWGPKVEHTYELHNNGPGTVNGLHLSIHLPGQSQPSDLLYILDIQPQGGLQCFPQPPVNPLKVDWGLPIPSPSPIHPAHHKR
T1 sequence (P08514 891-1039 limits assumed): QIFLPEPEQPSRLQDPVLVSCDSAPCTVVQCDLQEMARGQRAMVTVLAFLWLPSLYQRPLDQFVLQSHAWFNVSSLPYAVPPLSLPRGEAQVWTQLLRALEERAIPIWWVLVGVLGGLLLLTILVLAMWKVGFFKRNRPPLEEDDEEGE

Row | IC50 [nM] | Structure (SMILES)
1 | 12 | C[C@@H](CC(=O)O)N1CC(=O)N(C(C)(C)C)c2ccc(C#Cc3ccc(C(=N)N)cc3)cc2C1=O

What follows are compounds tested against T1, Integrin alpha-IIb/beta-3 (assay: Binding affinity for soluble GPIIb/IIIa captured on fibrinogen coated microtiter plate; 3:1 mixture enriched in the faster eluting diastereoisomer).
Format: protein-complex assay
Procedure, shortened: as §1

Row | IC50 [nM] | Structure (SMILES)
2 | 3 | C[C@@H](CC(=O)O)N1CC(=O)N(C(C)(C)C)c2ccc(C#Cc3ccc(C(=N)N)cc3)cc2C1=O

Each compound was assayed against T1, Integrin alpha-IIb/beta-3 (assay: Binding affinity for soluble GPIIb/IIIa captured on fibrinogen coated microtiter plate).
Format: protein-complex assay
Procedure, shortened: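 Solid-phase ELISA measuring binding of soluble GPIIbIIIa to fibrinogen coated on a microtiter plate. Values are the average of at least 3 determinations.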

Row | Structure (SMILES) | IC50 [nM]
3 | C[C@H](CC(=O)O)N1CC(=O)N(C)c2ccc(C#Cc3ccc(C(=N)N)cc3)cc2C1=O | 60
4 | C[C@@H](CC(=O)O)N1CC(=O)N(C)c2ccc(C#Cc3ccc(C(=N)N)cc3)cc2C1=O | 5
5 | C[C@H](CC(=O)O)N1CC(=O)N(C(C)(C)C)c2c(Cl)cc(C#Cc3ccc(C(=N)N)cc3)cc2C1=O (stereo in doubt; 11) | 18
6 | C[C@H](CC(=O)O)N1CC(=O)N(C(C)(C)C)c2c(Cl)cc(C#Cc3ccc(C(=N)N)cc3)cc2C1=O (stereo in doubt; 12) | 65

Continued, values first:

Row | IC50 [nM] | Structure (SMILES)
7 | 11 | CN1C(=O)CN(CCC(=O)O)C(=O)c2cc(C#Cc3ccc(C(=N)N)cc3)ccc21
8 | 7 | C[C@@H](CC(=O)O)N1CC(=O)N(C)c2c(Cl)cc(C#Cc3ccc(C(=N)N)cc3)cc2C1=O
9 | 2 | C[C@@H](CC(=O)O)N1CC(=O)N(C(C)(C)C)c2c(Cl)cc(C#Cc3ccc(C(=N)N)cc3)cc2C1=O (stereo in doubt; 9)
10 | 140 | C[C@@H](CC(=O)O)N1CC(=O)N(C(C)(C)C)c2c(Cl)cc(C#Cc3ccc(C(=N)N)cc3)cc2C1=O (stereo in doubt; 10)
